In ChEMBL document CHEMBL5661979, “Pharmacological inhibition of BMK1 suppresses tumor growth through promyelocytic leukemia protein” (Cancer Cell, 2010):

Columns and labels:
[1] = biological target: Cyclin-dependent kinase 7 (Homo sapiens, UniProt P50613); assay: Inhibition of CDK7 in human HeLa cells lysate at 2 uM pre incubated for 15 mins followed by ATP acyl phosphate probe addition and measured after 10 mins by LC-MS/MS analysis relative to control; format: subcellular; conditions: time 25.0 min
Sequence of Cyclin-dependent kinase 7 (P50613 whole entry, the tested form may be a part): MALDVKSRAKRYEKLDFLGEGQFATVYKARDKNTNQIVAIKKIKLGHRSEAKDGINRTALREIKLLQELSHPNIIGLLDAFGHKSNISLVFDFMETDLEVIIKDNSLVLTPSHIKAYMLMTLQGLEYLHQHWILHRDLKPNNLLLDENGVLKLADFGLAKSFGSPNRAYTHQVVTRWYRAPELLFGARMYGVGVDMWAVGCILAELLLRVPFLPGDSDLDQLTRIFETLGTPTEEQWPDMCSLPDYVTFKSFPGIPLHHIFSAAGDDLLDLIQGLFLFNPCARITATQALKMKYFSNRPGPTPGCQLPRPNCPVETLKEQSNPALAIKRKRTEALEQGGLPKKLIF
Outline: (§1)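 KiNativ profiling in HeLa lysate (5 mg/mL total protein). Lysate incubated 15 min with inhibitor at 50, 10, 2, 0.8 or 0 μM. ATP or ADP acylphosphate probe then added (5 μM final) and reacted 10 min. Reaction stopped with urea and analysed by targeted MS, using up to four fragment ions per kinase peptide-probe conjugate. % inhibition taken against untreated lysate. Run in duplicate.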

[2] = biological target: Calcium/calmodulin-dependent protein kinase type II subunit gamma (Homo sapiens, UniProt Q13555); assay: Inhibition of CAMK2g in human HeLa cells lysate at 50 uM pre incubated for 15 mins followed by ADP acyl phosphate probe addition and measured after 10 mins by LC-MS/MS analysis relative to control; format: subcellular; conditions: time 25.0 min
Outline: (§2)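 KiNativ-type profiling in HeLa lysate (5 mg/mL total protein). Lysate preincubated 15 min with inhibitor at 50, 10, 2, 0.8 or 0 μM, then ATP or ADP acylphosphate probe added (5 μM final) for 10 min. Reaction stopped with urea and analysed by targeted MS, using up to four fragment ions per kinase peptide-probe conjugate. % inhibition calculated against untreated lysate. Duplicate reactions.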

[3] = biological target: Phosphatidylinositol 4-phosphate 3-kinase C2 domain-containing subunit beta (Homo sapiens, UniProt O00750); assay: Inhibition of PIK3C2B in human HeLa cells lysate at 2 uM pre incubated for 15 mins followed by ATP acyl phosphate probe addition and measured after 10 mins by LC-MS/MS analysis relative to control; format: subcellular; conditions: time 25.0 min
Sequence of Phosphatidylinositol 4-phosphate 3-kinase C2 domain-containing subunit beta (O00750 whole entry, the tested form may be a part): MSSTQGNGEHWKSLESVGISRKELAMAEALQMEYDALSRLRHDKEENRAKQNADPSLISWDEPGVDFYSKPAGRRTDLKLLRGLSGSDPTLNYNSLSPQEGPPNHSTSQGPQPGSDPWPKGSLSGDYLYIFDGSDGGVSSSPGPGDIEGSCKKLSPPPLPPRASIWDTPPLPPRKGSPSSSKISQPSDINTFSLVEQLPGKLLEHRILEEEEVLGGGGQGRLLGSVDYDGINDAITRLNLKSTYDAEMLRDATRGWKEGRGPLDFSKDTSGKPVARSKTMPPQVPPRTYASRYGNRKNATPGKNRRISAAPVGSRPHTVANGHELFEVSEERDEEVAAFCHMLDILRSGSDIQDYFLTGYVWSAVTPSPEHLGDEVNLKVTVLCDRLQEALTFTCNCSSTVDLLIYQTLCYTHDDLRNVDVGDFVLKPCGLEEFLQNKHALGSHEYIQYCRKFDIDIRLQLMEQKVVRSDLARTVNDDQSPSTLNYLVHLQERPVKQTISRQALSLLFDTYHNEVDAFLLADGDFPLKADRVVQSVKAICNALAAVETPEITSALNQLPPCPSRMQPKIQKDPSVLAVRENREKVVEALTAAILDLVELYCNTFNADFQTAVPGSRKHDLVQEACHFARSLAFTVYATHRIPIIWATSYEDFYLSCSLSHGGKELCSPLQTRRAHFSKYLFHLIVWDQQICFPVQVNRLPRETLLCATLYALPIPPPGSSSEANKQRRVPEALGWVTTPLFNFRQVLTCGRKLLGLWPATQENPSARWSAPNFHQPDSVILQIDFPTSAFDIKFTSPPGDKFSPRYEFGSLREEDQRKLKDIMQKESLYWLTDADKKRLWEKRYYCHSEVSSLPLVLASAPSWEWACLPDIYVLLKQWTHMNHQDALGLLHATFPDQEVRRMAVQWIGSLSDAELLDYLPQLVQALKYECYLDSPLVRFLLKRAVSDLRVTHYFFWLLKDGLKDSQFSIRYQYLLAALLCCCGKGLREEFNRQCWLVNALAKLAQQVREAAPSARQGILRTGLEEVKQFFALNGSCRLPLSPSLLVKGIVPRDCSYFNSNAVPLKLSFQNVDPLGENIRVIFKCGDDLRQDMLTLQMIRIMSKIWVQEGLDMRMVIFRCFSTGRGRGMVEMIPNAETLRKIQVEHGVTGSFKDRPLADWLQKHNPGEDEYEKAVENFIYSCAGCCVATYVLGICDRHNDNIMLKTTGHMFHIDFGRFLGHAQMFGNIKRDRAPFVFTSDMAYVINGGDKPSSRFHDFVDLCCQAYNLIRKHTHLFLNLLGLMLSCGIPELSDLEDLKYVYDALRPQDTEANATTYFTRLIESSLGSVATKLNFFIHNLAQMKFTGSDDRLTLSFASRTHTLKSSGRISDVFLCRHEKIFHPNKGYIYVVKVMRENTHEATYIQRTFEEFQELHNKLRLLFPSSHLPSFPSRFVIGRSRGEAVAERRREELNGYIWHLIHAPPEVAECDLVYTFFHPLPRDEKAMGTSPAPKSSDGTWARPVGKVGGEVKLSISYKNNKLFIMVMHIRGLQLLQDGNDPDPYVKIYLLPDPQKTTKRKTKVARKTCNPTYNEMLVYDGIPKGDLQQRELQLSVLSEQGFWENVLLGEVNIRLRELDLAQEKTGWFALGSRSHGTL

[4] = biological target: T1, Ribosomal protein S6 kinase alpha-5 (Homo sapiens, UniProt O75582); assay: Inhibition of MSK1 domain 1 in human HeLa cells lysate at 50 uM pre incubated for 15 mins followed by ADP acyl phosphate probe addition and measured after 10 mins by LC-MS/MS analysis relative to control; format: subcellular; conditions: time 25.0 min
T1 sequence (O75582 whole entry, looked up, the tested form may be a part): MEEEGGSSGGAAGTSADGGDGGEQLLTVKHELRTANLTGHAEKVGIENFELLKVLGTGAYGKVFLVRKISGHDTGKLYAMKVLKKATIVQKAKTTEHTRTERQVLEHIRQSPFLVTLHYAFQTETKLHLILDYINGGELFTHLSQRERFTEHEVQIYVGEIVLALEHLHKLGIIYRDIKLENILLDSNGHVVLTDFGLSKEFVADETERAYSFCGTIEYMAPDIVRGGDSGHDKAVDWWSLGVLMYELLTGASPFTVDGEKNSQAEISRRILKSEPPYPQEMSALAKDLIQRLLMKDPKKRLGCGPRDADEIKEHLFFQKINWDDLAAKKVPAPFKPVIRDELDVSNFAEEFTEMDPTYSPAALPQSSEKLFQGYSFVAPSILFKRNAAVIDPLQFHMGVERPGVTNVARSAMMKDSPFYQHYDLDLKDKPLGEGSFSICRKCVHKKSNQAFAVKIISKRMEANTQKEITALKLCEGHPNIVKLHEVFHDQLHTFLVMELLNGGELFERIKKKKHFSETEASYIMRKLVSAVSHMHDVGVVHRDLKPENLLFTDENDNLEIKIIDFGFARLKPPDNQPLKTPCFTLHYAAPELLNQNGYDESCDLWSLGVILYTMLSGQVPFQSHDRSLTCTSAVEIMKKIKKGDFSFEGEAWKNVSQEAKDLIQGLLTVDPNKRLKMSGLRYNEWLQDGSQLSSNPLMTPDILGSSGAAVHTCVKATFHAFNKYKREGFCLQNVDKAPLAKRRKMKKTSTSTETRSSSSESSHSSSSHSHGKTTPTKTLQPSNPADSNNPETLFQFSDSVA

[5] = test system: Tyrosine-protein kinase ABL1 (Homo sapiens), P00519 [F317I]; assay: Inhibition of ABL1 F317I mutant (unknown origin) assessed as remaining activity at 10 uM by ATP-competition binding assay relative to control
[6] = biological target: Serine/threonine-protein kinase MRCK beta (Homo sapiens, UniProt Q9Y5S2); assay: Inhibition of MRCKB in human HeLa cells lysate pre incubated for 15 mins followed by ATP acyl phosphate probe addition and measured after 10 mins by LC-MS/MS analysis; format: subcellular
Sequence of Serine/threonine-protein kinase MRCK beta (Q9Y5S2 whole entry): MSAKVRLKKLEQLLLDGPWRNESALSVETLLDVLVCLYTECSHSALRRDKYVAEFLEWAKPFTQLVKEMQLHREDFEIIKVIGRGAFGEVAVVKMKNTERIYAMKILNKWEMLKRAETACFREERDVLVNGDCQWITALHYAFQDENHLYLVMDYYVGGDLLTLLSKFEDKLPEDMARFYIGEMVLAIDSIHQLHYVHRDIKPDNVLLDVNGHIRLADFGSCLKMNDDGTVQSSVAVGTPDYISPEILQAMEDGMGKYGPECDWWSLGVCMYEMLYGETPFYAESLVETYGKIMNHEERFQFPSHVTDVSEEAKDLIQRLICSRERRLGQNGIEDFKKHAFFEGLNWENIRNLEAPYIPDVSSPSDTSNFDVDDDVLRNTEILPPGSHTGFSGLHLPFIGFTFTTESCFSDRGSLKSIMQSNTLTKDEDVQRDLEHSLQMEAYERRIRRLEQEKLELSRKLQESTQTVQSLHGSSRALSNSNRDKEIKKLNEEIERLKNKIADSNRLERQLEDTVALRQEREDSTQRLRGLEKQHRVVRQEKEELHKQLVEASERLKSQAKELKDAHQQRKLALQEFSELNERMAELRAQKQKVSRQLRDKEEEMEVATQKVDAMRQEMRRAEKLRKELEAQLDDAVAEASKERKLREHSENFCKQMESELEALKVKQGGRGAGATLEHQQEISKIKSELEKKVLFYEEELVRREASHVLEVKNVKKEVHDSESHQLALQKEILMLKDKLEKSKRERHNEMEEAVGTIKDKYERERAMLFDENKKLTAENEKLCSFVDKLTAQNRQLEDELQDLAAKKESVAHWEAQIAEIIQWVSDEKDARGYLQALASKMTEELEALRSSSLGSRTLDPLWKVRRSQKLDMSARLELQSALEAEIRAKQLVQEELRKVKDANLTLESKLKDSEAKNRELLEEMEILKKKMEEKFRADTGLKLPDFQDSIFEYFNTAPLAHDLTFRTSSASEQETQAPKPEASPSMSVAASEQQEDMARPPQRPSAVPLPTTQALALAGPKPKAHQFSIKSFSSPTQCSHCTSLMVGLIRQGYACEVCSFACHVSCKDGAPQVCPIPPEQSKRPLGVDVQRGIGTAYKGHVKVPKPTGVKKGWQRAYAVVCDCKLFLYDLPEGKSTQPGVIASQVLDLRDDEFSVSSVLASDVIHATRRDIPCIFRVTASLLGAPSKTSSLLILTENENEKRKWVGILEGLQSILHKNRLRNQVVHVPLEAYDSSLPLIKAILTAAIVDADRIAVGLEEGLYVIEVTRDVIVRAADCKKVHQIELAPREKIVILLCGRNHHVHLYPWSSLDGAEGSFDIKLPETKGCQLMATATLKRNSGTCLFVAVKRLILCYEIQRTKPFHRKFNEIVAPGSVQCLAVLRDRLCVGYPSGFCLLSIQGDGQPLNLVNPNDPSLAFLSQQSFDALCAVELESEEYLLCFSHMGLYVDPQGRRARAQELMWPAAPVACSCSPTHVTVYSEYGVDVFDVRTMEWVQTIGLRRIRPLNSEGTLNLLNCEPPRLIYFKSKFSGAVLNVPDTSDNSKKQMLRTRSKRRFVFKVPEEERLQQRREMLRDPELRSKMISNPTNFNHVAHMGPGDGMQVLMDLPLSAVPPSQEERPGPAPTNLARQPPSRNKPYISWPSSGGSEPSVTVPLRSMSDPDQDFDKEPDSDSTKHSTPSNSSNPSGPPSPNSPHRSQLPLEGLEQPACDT

Scaffold protein ILK = Scaffold protein ILK (Homo sapiens, UniProt Q13418); assay: Inhibition of ILK in human HeLa cells lysate pre incubated for 15 mins followed by ATP acyl phosphate probe addition and measured after 10 mins by LC-MS/MS analysis; format: subcellular
Sequence of Scaffold protein ILK (Q13418 whole entry): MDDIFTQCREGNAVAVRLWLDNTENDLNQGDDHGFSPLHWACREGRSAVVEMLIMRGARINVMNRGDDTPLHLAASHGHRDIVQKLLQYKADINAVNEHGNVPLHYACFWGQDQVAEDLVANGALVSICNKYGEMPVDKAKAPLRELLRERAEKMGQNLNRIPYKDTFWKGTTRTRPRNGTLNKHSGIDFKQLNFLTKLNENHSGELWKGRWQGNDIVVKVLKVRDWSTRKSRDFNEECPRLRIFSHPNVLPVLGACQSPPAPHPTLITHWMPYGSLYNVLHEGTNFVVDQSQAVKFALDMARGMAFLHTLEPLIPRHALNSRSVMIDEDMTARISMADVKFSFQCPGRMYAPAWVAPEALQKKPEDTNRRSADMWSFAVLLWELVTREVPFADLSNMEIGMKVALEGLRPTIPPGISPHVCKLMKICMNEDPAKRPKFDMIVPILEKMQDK

[7] = Inhibition of MAP3K5/MAP3K6/MAP3K15 in human HeLa cells lysate at 50 uM pre incubated for 15 mins followed by ATP acyl phosphate probe addition and measured after 10 mins by LC-MS/MS analysis relative to control; conditions: 25 min, condition cancer
[8] = biological target: Serine/threonine-protein kinase greatwall (Homo sapiens, UniProt Q96GX5); assay: Inhibition of MASTL in human HeLa cells lysate pre incubated for 15 mins followed by ATP acyl phosphate probe addition and measured after 10 mins by LC-MS/MS analysis; format: subcellular
[9] = biological target: Mitogen-activated protein kinase kinase kinase 11 (Homo sapiens, UniProt Q16584); assay: Inhibition of MLK3 in human HeLa cells lysate at 2 uM pre incubated for 15 mins followed by ATP acyl phosphate probe addition and measured after 10 mins by LC-MS/MS analysis relative to control; format: subcellular; conditions: time 25.0 min
[10] = biological target: T2, Aurora kinase A (Homo sapiens) (UniProt O14965); assay: Inhibition of AurA in human HeLa cells lysate at 2 uM pre incubated for 15 mins followed by ATP acyl phosphate probe addition and measured after 10 mins by LC-MS/MS analysis relative to control; format: subcellular; conditions: time 25.0 min; outline: as §2
T2 sequence (whole entry): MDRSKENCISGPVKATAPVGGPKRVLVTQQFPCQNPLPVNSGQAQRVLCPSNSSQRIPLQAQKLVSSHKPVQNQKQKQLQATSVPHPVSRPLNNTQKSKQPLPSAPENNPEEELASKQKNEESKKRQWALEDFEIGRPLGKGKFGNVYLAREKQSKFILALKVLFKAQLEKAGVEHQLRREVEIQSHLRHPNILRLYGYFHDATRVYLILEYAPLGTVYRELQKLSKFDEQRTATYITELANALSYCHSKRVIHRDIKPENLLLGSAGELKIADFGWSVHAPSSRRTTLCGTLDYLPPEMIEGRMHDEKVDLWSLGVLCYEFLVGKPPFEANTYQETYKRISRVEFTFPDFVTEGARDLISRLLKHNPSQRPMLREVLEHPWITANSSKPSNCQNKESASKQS

[11] = biological target: Cyclin-dependent kinase 2 (Homo sapiens, UniProt P24941); assay: Inhibition of CDK2 in human HeLa cells lysate at 10 uM pre incubated for 15 mins followed by ADP acyl phosphate probe addition and measured after 10 mins by LC-MS/MS analysis relative to control; format: subcellular; conditions: time 25.0 min; outline: as §1
[12] = biological target: Serine/threonine-protein kinase PLK1 (Homo sapiens, UniProt P53350); assay: Inhibition of PLK1 splice variant in human HeLa cells lysate at 50 uM pre incubated for 15 mins followed by ADP acyl phosphate probe addition and measured after 10 mins by LC-MS/MS analysis relative to control; format: subcellular; conditions: time 25.0 min
[13] = biological target: Mitogen-activated protein kinase 3 (Homo sapiens, UniProt P27361); assay: Inhibition of ERK1 in human HeLa cells lysate pre incubated for 15 mins followed by ATP acyl phosphate probe addition and measured after 10 mins by LC-MS/MS analysis; format: subcellular
[14] = biological target: T3, Phosphatidylinositol 5-phosphate 4-kinase type-2 gamma (Homo sapiens) (UniProt Q8TBX8); assay: Inhibition of PIP5K2C LIP1 site in human HeLa cells lysate at 50 uM pre incubated for 15 mins followed by ATP acyl phosphate probe addition and measured after 10 mins by LC-MS/MS analysis relative to control; format: subcellular; conditions: time 25.0 min
T3 sequence (whole entry): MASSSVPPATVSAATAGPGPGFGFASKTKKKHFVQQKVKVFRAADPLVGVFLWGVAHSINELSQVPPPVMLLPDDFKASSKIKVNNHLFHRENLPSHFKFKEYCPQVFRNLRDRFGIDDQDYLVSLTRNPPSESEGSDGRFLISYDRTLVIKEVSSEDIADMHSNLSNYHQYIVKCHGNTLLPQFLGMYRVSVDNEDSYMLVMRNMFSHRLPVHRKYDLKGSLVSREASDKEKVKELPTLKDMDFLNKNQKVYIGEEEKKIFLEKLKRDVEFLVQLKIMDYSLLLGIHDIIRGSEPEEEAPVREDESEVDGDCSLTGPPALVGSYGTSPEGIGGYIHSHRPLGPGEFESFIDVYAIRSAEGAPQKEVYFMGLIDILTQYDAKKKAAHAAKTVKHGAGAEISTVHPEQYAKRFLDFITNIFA

[15] = biological target: T1, Ribosomal protein S6 kinase alpha-5; assay: Inhibition of MSK1 domain 1 K1 site in human HeLa cells lysate at 10 uM pre incubated for 15 mins followed by ADP acyl phosphate probe addition and measured after 10 mins by LC-MS/MS analysis relative to control; format: subcellular; conditions: time 25.0 min

For CCOc1cc(N2CCC(O)CC2)ccc1Nc1ncc2c(n1)N(C)c1ccccc1C(=O)N2C, the inhibition [1] was -7.9%, the inhibition [2] was 14.1% and the inhibition [3] was 26.1%. It also gave an inhibition [4] of 6.4%, an Activity [5] of 30% and an IC50 [6] greater than 50 µM. The IC50 (Scaffold protein ILK) was greater than 50 µM, the inhibition at 50 µM [7] was 2.5% and the IC50 [8] was greater than 50 µM. The inhibition [9] was 5.3%, the inhibition [10] was 7.2% and the inhibition [11] was -3.8%. For the same compound, the inhibition [12] was 13.3%, the IC50 [13] was greater than 50 µM and the inhibition [14] was 9.9%. For the same compound, the inhibition [15] was 1.8%.
